L major viab: inhibitors of Leishmania major promastigote growth | Leishmania major promastigotes, resazurin fluorescence viability | inhibition, % at 10 µM | 200,000 tested, 9% active | AID 1063; in the data active = inhibition above about 50%;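 also: promastigotes grown with compound for 44 hours at 28 °C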
T cruzi inh: blocks replication of Trypanosoma cruzi; T. cruzi beta-gal in NIH3T3, luminescence, 90 h; inhibition, % (test concentration not listed); 300,000 tested, 1.4% active;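 active = mean inhibition across valid replicates above about 55%, limit read from the data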;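 also: signal also drops with host cell toxicity which is not excluded here; 0% = plate median of DMSO wells and 100% = zero luminescence signal; higher percent means less beta-gal luminescence so fewer parasites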
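System: mouse NIH/3T3 fibroblasts infected with β-gal-expressing T. cruzi Tulahuen C4 / Input: NIH/3T3 cells, 5,000 per well / Buffer or medium: Low-serum DMEM with 2% FBS / Probe or stimulus: 5000 reporter trypomastigotes per well / Schedule: ≥90 h infection period, 3 h prior cell attachment / Measured by: GalScreen luminescence, 60 min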
Mdm2 MdmX PPI: human Mdm2/MdmX binding inhibition; 330,000 tested, 3% active; O15151+Q00987; SaOS-2 split-luciferase Mdm2/MdmX complementation, luminescence; inhibition, % at 8 µM;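 active = inhibition of at least 50% at 8 µM in the primary screen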
CSC inhib: blocks cancer stem cells; inhibition, % at 7.5 µM; 300,000 tested, 1.1% active; cancer stem cell-like cells viability, luminescence; in the data active = inhibition above about 75%; tested in HMLE shEcad cells
Beta apoptosis: beta cell apoptosis inhibition; INS-1E cytokine-induced death, ATP luminescence, 48 h; percent of positive-control rescue, neutral wells zero; protection from apoptosis, % (no concentration beside the values); 300,000 tested, 0.8% active;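 active = Every replicate reaches about 75%, or at least half do and their mean reaches it too, limit read from the data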;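 also: 0% = cytokine-treated negative control wells and 100% = positive control rescue; higher means more ATP so stronger rescue from cytokine killing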
SKKanGAS inh: blocks kanamycin growth of S. pyogenes SKKanGAS strain. AID 1662. inhibition, % at 7.5 µM. BacTiter-Glo, 6 h. 300,000 tested, 1.3% active;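 active = mean replicate score, as percent of positive control median, at least 50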;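 also: strain carries kanamycin resistance gene driven by streptokinase promoter and grows in 40 µg/ml kanamycin; loss of luminescence reflects streptokinase promoter inhibition or plain growth inhibition; 0% = median of DMSO wells and 100% = positive control at its reference dose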
Mdm2-MdmX conf: confirmation of human Mdm2/MdmX interaction inhibitors; 10,000 tested, 55% active; Mdm2-MdmX binding, luminescent assay; shares compounds with Mdm2 MdmX PPI; inhibition, % at 8 µM; in the data active = inhibition above about 40%
FLuc counter: inhibits full-length luciferase, flagging false Mdm2/MdmX hits; shares compounds with Mdm2 MdmX PPI; SaOS-2 full-length luciferase counterscreen, luminescence; inhibition, % at 8 µM; 6,200 tested, 77% active; AID 504607;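 active = mean inhibition at 8 µM reaching about 37%, which flags the compound as non-specific, limit read from the data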;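 also: p53-null SaOS-2 cells with luciferase driven by a doxycycline-inducible promoter; compound on cells about two nights before reading with doxycycline added after day one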
Starred values were filed as active, the others as inactive; . = no result given. In the library only some 9.4% were active in any assay of this set; here they are far more common.

SMILES	L major viab	T cruzi inh	Mdm2 MdmX PPI	CSC inhib	Beta apoptosis	SKKanGAS inh	Mdm2-MdmX conf	FLuc counter
COc1cc2ncnc(NCc3ccco3)c2cc1OC	7.3	7.7	-13.9	-16.9	-1.9	-7.9	.	.
O=C(O)c1cc2ccccc2c2cc(Br)ccc12	.	-3.0	6.9	-7.6	-7.0	-6.2	.	.
CC(C)(C)OC(=O)NCCCCCNC(=O)c1nc[nH]c1C(=O)NCc1ccc(CNC(=O)OC(C)(C)C)cc1	.	.	53.9*	26.7	45.5	.	21.6	.
COc1ccc(CNC(C)CCc2ccccc2)cc1 (centres undefined)	.	22.9	-37.5	4.0	5.8	2.8	.	.
COc1cccc(-c2c(-c3cc(OC)cc(OC)c3)n(C)c3ccc(-c4ccc(OC)nc4)cc23)c1	.	.	26.1	22.0	8.0	.	.	.
O=C(C(=S)N1CCOCC1)c1c[nH]c2ccccc12	4.0	-8.2	-16.9	-9.8	-11.7	1.1	.	.
COc1ccc(CNCc2cn(-c3cccc(F)c3)nc2-c2ccc(C)o2)cc1	95.9*	41.6	51.7*	-3.9	0.2	5.8	12.8	.
Cc1cnc(NC(=O)c2ccc3ncsc3c2)s1	.	.	-168.7	.	.	.	.	.
COc1cc(OC)cc(-c2c(-c3cccs3)c3cc(-c4ccc(C(N)=O)cc4)ccc3n2C)c1	.	.	85.5*	.	22.4	.	-15.9	.
Cc1cc(C)cc(-c2nnc(SCC(=O)c3c(N)n(C4CC4)c(=O)[nH]c3=O)o2)c1	.	.	54.4*	.	.	.	14.2	.
NCCCNC(=O)c1ccc(/C=N/O)nc1	0.5	-3.6	3.1	1.1	-0.7	-0.2	.	.
O=C(C#Cc1cccc([N+](=O)[O-])c1)c1ccccc1	11.4	51.1	72.5*	39.5	39.5	-8.4	63.4*	52.1*
C/C(=N\NC(=O)c1cc(-c2cccnc2)nc2ccccc12)c1ccc(O)cc1O	32.9	47.3	65.8*	100.0*	90.5*	26.0	79.5*	22.7
CCOc1ccc(NC(=S)N(CCCN2CCCC2)Cc2cccn2Cc2ccc(Cl)cc2)cc1	100.0*	51.5	65.2*	.	7.3	-16.0	34.8	.
Cc1ccc(-c2cc(C(=O)N3CCN(c4ccccc4O)CC3)c3ccccc3n2)cc1	.	25.2	57.0*	22.0	6.3	53.6*	31.9	.
CCCN(CCC)CCCNC(=O)c1cn(-c2ccc(OC)cc2)c(=O)c2ccccc12	.	-3.0	10.0	-10.6	-8.2	-1.4	.	.
O=c1c(C(c2nnnn2C2CCCCC2)N2CCCCC2)coc2ccc(Cl)cc12 (centres undefined)	62.5*	-10.3	52.7*	30.0	3.3	10.9	-1.6	.
O=C(COc1ccc(S(=O)(=O)N2CCOCC2)cc1Cl)NC1CCCCC1	.	4.0	-21.9	2.5	-3.1	-6.5	.	.
O=C(c1ccc([N+](=O)[O-])cc1[N+](=O)[O-])N1CCCC1	-2.2	25.5	6.4	-3.7	-10.1	2.3	.	.
O=[N+]([O-])c1ccc2ncnc(Nc3ccc4c(c3)OCCO4)c2c1	-1.3	-12.1	56.3*	6.0	-4.7	-1.0	57.7*	29.6
CC1(C)Cc2c(ccc3ccccc23)C2=C(C(=O)N3CCCC3)C(=O)C(=O)N21	-2.9	25.1	.	.	.	3.7	.	.
CN1CCc2c(sc3nc(SCC(=O)NCc4ccco4)n(-c4ccccc4)c(=O)c23)C1	.	31.3	15.9	-7.8	-4.6	1.7	.	.
O=C(/C=C/c1cccc(C(F)(F)F)c1)Nc1cccc(C(F)(F)F)c1	95.7*	42.0	90.8*	33.1	-6.3	88.1*	31.2	57.2*
Cc1ccc(NC(=O)COc2coc(CN3CCc4ccccc43)cc2=O)cc1Cl	.	9.9	61.8*	10.7	10.7	-5.6	16.8	.
COc1cc(NC(=O)C2CCN(c3cnccn3)CC2)cc(OC)c1OC	.	-10.9	12.0	6.5	-3.3	-3.4	.	.
CCOc1ccc(NC(=O)CCNC(=O)Cn2ccc3ccccc3c2=O)cc1	.	3.4	28.4	-8.3	-4.2	1.0	.	.
COc1ccc(-c2[nH]ncc2N=Nc2ccccc2)cc1	12.5	6.4	65.7*	94.0*	-14.0	29.3	57.9*	85.2*
